According to ChEMBL document CHEMBL3856229, “Hybrid Antibiotic Overcomes Resistance in P. aeruginosa by Enhancing Outer Membrane Penetration and Reducing Efflux” (J Med Chem, 2016):
Activity calls are given as the source filed them. The rule behind the calls is not given here.

Tests used:
Assay type in all cases: functional
[1] = test system: Stenotrophomonas maltophilia; assay: Antibacterial activity against Stenotrophomonas maltophilia isolate CAN-ICU 62584 after 24 hrs by microtitre broth dilution method; conditions: isolate CAN-ICU 62584, 24 h
Pseudomonas aeruginosa [2] = assay: Antibacterial activity against pandrug-resistant Pseudomonas aeruginosa isolate 91433 in presence of <= 4 ug/ml of ciprofloxacin (reference value: 8 ug/ml)
Pseudomonas aeruginosa [3] = assay: Antimicrobial activity against Pseudomonas aeruginosa PAO750
Summary of the method: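 MICs were measured in PAO1 and in PAO750. PAO750 is a PAO1 derivative lacking the MexAB-OprM, MexCD-OprJ, MexEF-OprN, MexJK and MexXY efflux pumps and the outer membrane protein OpmH.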

Pseudomonas aeruginosa [4] = assay: Antimicrobial activity against Pseudomonas aeruginosa PAO1 assessed as cell membrane blebbing at 8 ug/ml after 3 to 4 hrs by uranyl acetate staining based transmission electron microscopy
Summary of the method: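 PAO1 in Mueller-Hinton broth was exposed to 8 µg/mL at 37 °C (3 h in the legend, 4 h in the text). Untreated cells were the reference. Morphology was imaged by transmission electron microscopy at 75 kV.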

## COc1c(N2C[C@@H]3CCCN(CCCCCCCCCCCCO[C@@H]4[C@@H](O[C@H]5O[C@H](CO)[C@@H](O)[C@H](N)[C@H]5O)[C@H](N)C[C@H](N)[C@H]4O[C@H]4O[C@H](CN)[C@@H](O)C[C@H]4N)[C@@H]3C2)c(F)cc2c(=O)c(C(=O)O)cn(C3CC3)c12.Cl.Cl.Cl.Cl.Cl
[1]
  MIC: 32 µg/mL
Pseudomonas aeruginosa [2]
  MIC: < 1 µg/mL
Pseudomonas aeruginosa [3]
  MIC: 0.5 µg/mL
Pseudomonas aeruginosa [4]
  Activity: Active
